Experimental data from BindingDB's records for doi:10.1016/j.bmcl.2019.05.024 (Harvard Medical School, 2019).

What was measured:
[1] = target: Cyclin-dependent kinase 14 (Homo sapiens, UniProt O94921); test: Inhibition of FLAG-tagged CDK14 (unknown origin) expressed in human HEK293 cells assessed as blocking of CDK14 pulldown incubated for 4 hrs by biotinylated JNK-IN- based pull down assay
Summary of the method: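 Cells were treated with compound at various doses for 4 h and then lysed. Lysates were incubated with biotinylated JNK-IN-7 and captured on streptavidin-coated beads. CDK14 capture was detected by western blot.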

[2] = target: Cyclin-dependent kinase 14/Cyclin-Y (Homo sapiens, UniProt O94921+Q8ND76); test: Inhibition of recombinant GST-tagged human full length CDK14/cyclin Y (2 to end residues) preincubated for 30 mins by Lantha screen eu binding assay
Cyclin-dependent kinase 14/Cyclin-Y, sequence (O94921 whole entry): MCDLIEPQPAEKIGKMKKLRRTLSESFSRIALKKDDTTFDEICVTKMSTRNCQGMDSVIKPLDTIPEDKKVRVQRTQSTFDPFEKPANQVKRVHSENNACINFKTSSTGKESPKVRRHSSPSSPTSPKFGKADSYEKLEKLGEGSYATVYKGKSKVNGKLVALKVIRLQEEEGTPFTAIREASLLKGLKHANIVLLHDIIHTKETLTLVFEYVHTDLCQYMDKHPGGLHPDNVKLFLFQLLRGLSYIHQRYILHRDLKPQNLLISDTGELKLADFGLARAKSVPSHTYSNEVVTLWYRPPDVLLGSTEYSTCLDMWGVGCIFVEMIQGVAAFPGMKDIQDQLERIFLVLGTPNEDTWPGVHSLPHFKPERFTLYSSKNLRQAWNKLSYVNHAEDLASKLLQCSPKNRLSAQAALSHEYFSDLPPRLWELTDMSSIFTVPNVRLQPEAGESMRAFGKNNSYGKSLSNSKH
Cyclin-dependent kinase 14/Cyclin-Y, sequence (Q8ND76 2-341 limits assumed): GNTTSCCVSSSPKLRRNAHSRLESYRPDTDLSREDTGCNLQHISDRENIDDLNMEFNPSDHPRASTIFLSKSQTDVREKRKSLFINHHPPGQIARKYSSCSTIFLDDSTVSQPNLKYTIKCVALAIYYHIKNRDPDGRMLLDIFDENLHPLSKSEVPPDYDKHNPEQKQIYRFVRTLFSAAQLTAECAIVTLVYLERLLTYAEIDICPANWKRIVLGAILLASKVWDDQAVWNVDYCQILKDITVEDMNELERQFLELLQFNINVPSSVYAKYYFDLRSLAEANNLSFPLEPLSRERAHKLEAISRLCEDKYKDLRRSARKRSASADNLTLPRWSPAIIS
Summary of the method: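 CDK14 binding was measured in a LanthaScreen binding assay. IC50 is the average of three replicates, reported ± standard error.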

Cyclin-dependent kinase 14, sequence (O94921 whole entry): as the sequence (O94921 whole entry) above

| SMILES | IC50 [1] [nM] | IC50 [2] [nM] |
| --- | --- | --- |
| C=CC(=O)Nc1cccc(C(=O)N2CCC(NC(=O)c3n[nH]cc3NC(=O)c3c(Cl)cccc3Cl)CC2)c1 | 500 | – |
| CN(C)CC=CC(=O)Nc1cccc(C(=O)Nc2ccc(NC(=O)c3n[nH]cc3NC(=O)c3c(Cl)cccc3Cl)cc2)c1 | – | 17 |
